# This is a sample that favours compounds with a hit; in the whole collection about 1.5% have one here.
# proCasp3 act – procaspase-3 (human) activation; activation, % at 8.5 µM; P42574; recombinant procaspase-3 D3A, Ac-DEVD-pNA absorbance 405 nm; AID 463141; 0.11% of 330,000 active;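 active means activation above the mean of all tested compounds plus 3 SD, cut at about 21% in these data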;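 further: 0% = DMSO alone and 100% = DMSO wells spiked with extra 5 µM PC-3 D3A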
#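 System: Procaspase-3 D3A mutant. Medium: Zinc-free 300 mM NaCl, 50 mM HEPES, 0.01% Triton X-100. Schedule: 1 h preincubation plus 2 h reaction at 25 °C. Measured by: 405 nm absorbance of p-nitroaniline, reads at 0 and 120 min. Read-out: percent activation relative to control range.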
# bovine MsrA act – activates bovine MsrA enzyme. purified bovine MsrA, absorbance read-out. 0.3% of 360,000 active. AID 602163. activation, % at 10.6 µM; in the data active means activation above about 7.5%;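 further: 0% = vehicle and 100% = reference activator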
# procasp7 counter – counter-screen: procaspase-7 (human) activation. P55210. recombinant procaspase-7, Ac-DEVD-pNA absorbance 405 nm; D23A/D198A/D206A triple mutant, cannot self-cleave; scale: DMSO 0, 5 µM enzyme 100. activation, % at 8.5 µM. 0.093% of 330,000 active;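 active means percent activation above the screen-wide mean plus 3 SD, cut at about 25% in these data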
# Target sequence (P55210 whole entry D23A/D198A/D206A): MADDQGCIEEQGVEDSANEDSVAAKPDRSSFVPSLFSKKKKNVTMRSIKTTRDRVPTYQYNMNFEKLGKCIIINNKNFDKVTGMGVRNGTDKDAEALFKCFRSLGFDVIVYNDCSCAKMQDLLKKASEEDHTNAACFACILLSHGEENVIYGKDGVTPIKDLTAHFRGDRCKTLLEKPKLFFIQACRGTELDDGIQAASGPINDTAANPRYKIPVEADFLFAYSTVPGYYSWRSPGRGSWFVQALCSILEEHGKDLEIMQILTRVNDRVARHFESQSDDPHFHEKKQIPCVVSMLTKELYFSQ
#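 Detection: p-Nitroaniline absorbance at 405 nm, read at 0 and 120 min; system: Uncleavable procaspase-7 mutant enzyme; evaluation: % activation from two-timepoint absorbance difference, scaled to controls; times: 1 h enzyme–compound preincubation and 2 h substrate reaction, both 25 °C; buffer or medium: Zinc-free HEPES pH 7.4 with 300 mM NaCl, 0.01% Triton X-100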
# TbMetRS inhib – Trypanosoma brucei MetRS inhibition; 0.4% of 360,000 active; inhibition, % at 11.9 µM; purified T. brucei MetRS, ATP depletion, Kinase-Glo luminescence;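 active means inhibition above a per-plate cutoff of the control wells' mean inhibition plus 3 SD, cut at about 5.5% in these data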;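 further: 0% = DMSO wells median and 100% = median of wells with control inhibitor compound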
#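 assay system = parasite MetRS enzyme | timing = 15 min preincubation, 2 h reaction, all 25 °C | evaluation = percent inhibition relative to median high and low control wells | medium = HEPES buffer containing pyrophosphatase, BSA, spermine, DTT | compound = single dose, 11.9 µM final nominal, 0.9% final DMSO | detection = Kinase-Glo luminescence, ATP depletion format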
# MsrA inhibitor – bovine MsrA inhibition | purified bovine MsrA, absorbance read-out | inhibition, % at 15.5 µM | 0.75% of 360,000 active;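 further: 0% = vehicle wells with enzyme and 100% = reference inhibitor wells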
# MsrA conf – bovine MsrA inhibition, confirmed; shares compounds with MsrA inhibitor; purified bovine MsrA, absorbance read-out; inhibition, % at 15.5 µM; 41% of 2,300 active;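 further: coupled to thioredoxin reductase with NADPH and selenocystamine and DMSO as substrate; 0% = vehicle only and 100% = full effect of reference inhibitor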
# * marks the source's active call; other numbers are inactive results; x = no result shown. Unless noted, no stated cut-off is given here; in the data, active means inhibition above about 4.5%; inactive means the rest.
SMILES,proCasp3 act,bovine MsrA act,procasp7 counter,TbMetRS inhib,MsrA inhibitor,MsrA conf
O=[N+]([O-])c1cc(/C=N/n2cnnc2)ccc1N1CCCC1,-1,-7,-4,1,7.7*,5.1*
O=C(COC(=O)C1=NN(c2ccccc2)C(=O)CC1)Nc1ccc([N+](=O)[O-])cc1C(F)(F)F,2,-2,4,0,12*,11*
COc1ccc2oc(C(=O)OCC(=O)Nc3cc(S(=O)(=O)N4CCOCC4)ccc3C)c(C)c2c1,1,0,1,0,0,x
COC(=O)c1cc2c(c3c4cc(OC)ccc4n(C(=O)c4ccccc4)c13)C(=O)N(C1CCCCC1)C2,x,x,x,x,0,x
Cc1onc(-c2ccccc2)c1C(=O)N/N=C/C=C/c1ccccc1,8,-3,3,-1,3,x
CCCCc1c(-c2ccccc2OC)ncn1Cc1ccc(C(C)(C)C)cc1,x,x,x,x,1,x
CCOc1ccc(C(=O)N/N=C/c2ccc(SC)cc2)cc1,9,-4,6,0,1,x
COc1ccc(C2=NS(=O)(=O)N(C)C(C(=O)NC3CCCC3)=C2)cc1,1,-2,1,0,6.1*,2
Cc1cc[n+](-c2[nH]c(=O)sc2/C=N/N=C(\[O-])c2ccncc2)cc1,-3,-6,-2,0,13*,4
Cc1cc(N2CCN(C(=O)OC(C)(C)C)C[C@@H]2C)ccc1N1C[C@@H](C)O[C@@H](C)C1,x,x,x,x,0,x
C#CCN1CC(COc2ccccc2)Oc2cccc(Oc3ccc(C(C)C)cc3)c2S1(=O)=O (centres undefined),x,x,x,x,0,x
Cc1ccc(S(=O)(=O)/N=C2\C=C(Nc3cccc(C(=O)O)c3)C(=O)c3ccccc32)c(C)c1,-1,-3,6,0,25*,30*
COc1cc(/C=N/NC(=O)/C(=C\c2ccc3c(c2)OCO3)NC(=O)c2ccccc2)ccc1O,-4,-7,11,0,8.7*,4.9*
COc1ccc(CN(C)C(=O)[C@@H](Cc2ccccc2)NC(=O)[C@H]2O[C@@H](n3ccc(N)nc3=O)[C@H](O)[C@@H]2O)cc1OC,x,x,x,x,0,x
O=C(NC1CCCC1)[C@@H]1CCCN1C(=O)[C@@H](NS(=O)(=O)c1ccc(F)cc1F)C1CCCCC1,x,x,x,x,0,x
CCOC(=O)CSc1ccc(-c2nc3cc(C)c(C)cc3[nH]2)cn1,-7,-3,5,0,2,x
Cc1cc(=O)oc2c(O)c(O)ccc12,x,-2,x,-1,1,x
CC/C(=N\Nc1ccc([N+](=O)[O-])cc1[N+](=O)[O-])c1ccc(O)cc1,-9,-2,-2,0,6.7*,1
COc1ccc2sc(-c3ccc(S(C)(=O)=O)cc3)c(-c3ccc(SC)cc3)c2c1,11,1,12,0,1,x
COc1ccc(/C=N/NC(=O)c2[nH]c(C)c(C(=O)N/N=C/c3ccc(OC)cc3)c2C)cc1,3,-4,-1,0,4.9*,5.5*
O=C(O)c1cc(O)c2c(c1)C(=O)c1cccc(O)c1C2=O,3,2,0,0,4.7*,17*
Cc1ccc(NC(=O)CN2C(=O)N/C(=C/c3ccccc3OCc3cccc(C(=O)O)c3)C2=O)cc1,-7,-4,-7,1,4.7*,3
CCCCc1c(-c2ccccc2OC)ncn1CCc1cccc(F)c1,x,-7,x,-1,1,x
Cc1ccc(C(=O)N2CCC[C@@H]2C(=O)N2CCC[C@H]2C(=O)NCc2ccccc2)cc1C,x,x,x,x,-1,x
CCOC(=O)CN1N=C(/C=C/c2ccccc2)CCC1=O,1,-4,0,-1,2,x
C#CCNC[C@@H]1CSCCS(=O)(=O)N1,x,x,x,x,3,x
CCNC(=O)N1CCN(c2ccc(N3CCN(Cc4ccccc4)[C@@H](C)C3)c(C)c2)[C@H](C)C1,x,x,x,x,1,x
COc1ccc(-c2cc(NC(=O)Cc3c[nH]c4ccccc34)ccc2Nc2cccnc2)c(OC)c1,x,x,x,x,1,x
O=C(O)C(Cc1ccccc1)Nc1ccc([N+](=O)[O-])cc1[N+](=O)[O-] (centres undefined),-7,-2,3,0,3,x
O=[N+]([O-])c1ccc(Sc2nnnn2-c2ccccc2)nc1,x,x,x,x,4.8*,2
